Assay results as given in ChEMBL document CHEMBL2321739, “Discovery of a novel small molecule inhibitor targeting the frataxin/ubiquitin interaction via structure-based virtual screening and bioassays” (J Med Chem, 2013).
Substitutions are numbered along the chain they refer to. Activity calls are given as the source filed them. The rule behind the calls is not given here. Peptide text beside a SMILES is read from it. * marks the point of attachment. Cbz = O=C(OCc1ccccc1)*

How the values were obtained:
[1] = tested on: Calu-6; test: Inhibition of His-tagged Frataxin (unknown origin)/HA-tagged Ubiquitin interaction expressed in human Calu6 cells assessed as accumulation of monoUB-tagged frataxin (1-210) precursor at 10 uM after 18 hrs by immunoprecipitation assay; format: cell-based
Method in brief: (§1)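 Calu-6 cells cotransfected with His-frataxin and HA-Ub, then treated with 10 µM MG132 for 18 h starting 24 h after transfection. Frataxin immunoprecipitated from 1.5 mg extract using anti-frataxin on protein A/G beads (4 °C, 12 h). Precipitates run on 12% SDS-PAGE and blotted with anti-Ub. Three independent experiments.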

[2] = tested on: Calu-6; test: Inhibition of His6-tagged Frataxin (unknown origin)/HA-tagged Ubiquitin interaction expressed in human Calu6 cells assessed as accumulation of frataxin at 10 uM after 18 hrs by immunoprecipitation assay; format: cell-based; method in brief: as §1
[3] = tested on: Calu-6; test: Inhibition of His-tagged Frataxin (unknown origin)/Ubiquitin interaction expressed in human Calu6 cells assessed as increase in frataxin (1-210) precursor level at 10 uM after 18 hrs by Western blotting analysis; format: cell-based
Method in brief: (§2)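 Calu-6 cells (DMEM with glutamax, 10% FBS) transiently transfected with His-frataxin. From 24 h post-transfection, treated with 10 µM proteasome inhibitor for 18 h or 50 µM compound for 3 days. Extracts (50 µg) resolved on 15% SDS gels and immunoblotted with anti-frataxin using ECL detection. Band levels quantified by PhosphorImager and normalized to tubulin. Three independent experiments.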

[4] = tested on: T1, Frataxin, mitochondrial (Homo sapiens), Q16595 [K147R]; test: Inhibition of recombinant GST-tagged mono ubiquitin/His-tagged Frataxin K147R mutant (unknown origin) interaction expressed in human Calu6 cells assessed as presence of frataxin signal at 10 uM after 18 hrs by GST pull down-based Western blotting analysis; format: cell-based; conditions: Calu-6
T1 sequence (whole entry): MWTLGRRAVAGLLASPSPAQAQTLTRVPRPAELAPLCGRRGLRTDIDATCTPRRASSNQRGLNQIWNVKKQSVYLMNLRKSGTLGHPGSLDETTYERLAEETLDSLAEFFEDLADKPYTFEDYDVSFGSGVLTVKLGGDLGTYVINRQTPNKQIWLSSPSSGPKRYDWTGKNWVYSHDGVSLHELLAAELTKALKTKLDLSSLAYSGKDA
Method in brief: (§3)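 Calu-6 cells transfected with His-frataxin or His-K147R. From 24 h post-transfection, cells received 10 µM MG132 for 18 h, or compound for 3 days with MG132 added for the last 18 h. Lysate (500 µg) pulled down with 5 µg GST-monoUb or GST on GSH-sepharose, 4 h at 4 °C, pH 7.5 buffer. Eluates blotted with anti-His and quantified by densitometry as % of control. IC50 obtained by four-parameter logistic fit; at least three independent experiments.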

[5] = tested on: Calu-6; test: Inhibition of recombinant His-tagged Frataxin (unknown origin)/GST-tagged mono ubiquitin interaction expressed in human Calu6 cells assessed as presence of frataxin signal at 10 uM after 18 hrs by GST pull down-based Western blotting analysis; format: cell-based; method in brief: as §3
[6] = tested on: Calu-6; test: Inhibition of human His-tagged Frataxin/Ubiquitin interaction expressed in human Calu6 cells assessed as increase in mature frataxin (81-210) level at 50 uM after 3 days by Western blotting analysis; format: cell-based; method in brief: as §2
[7] = tested on: Calu-6; test: (§4) Inhibition of human His-tagged Frataxin/GST-tagged mono ubiquitin interaction expressed in human Calu6 cells after 3 days by GST pull down-based Western blot analysis; format: cell-based; method in brief: as §3
[8] = as §4; format: cell-based; conditions: calu-6; method in brief: as §3
[9] = target: T2, Frataxin, mitochondrial (Homo sapiens) (UniProt Q16595); test: Binding affinity to recombinant His-tagged frataxin (unknown origin) at 1 uM at 25 degC by UF-LC/MS analysis relative to control
T2 sequence (whole entry): T1 sequence (whole entry) with R147K
Method in brief: (§5)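 His-frataxin recombinant protein (E. coli-expressed, Ni-NTA purified), 1 µM, incubated with ligand at 1 µM in 100 mM Tris-HCl pH 7.5, 50 mM KCl, 5 mM MgCl2, DMSO ≤2%, for 60 min at 25 or 37 °C. Unbound ligand removed by ultrafiltration and washing. Bound ligand dissociated in methanol and quantified by LC/MS (ESI positive). Ratio of peak area with active vs heat-denatured (90 °C, 1 h) protein. Duplicate assays, each analyzed twice.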

[10] = target: T2, Frataxin, mitochondrial (Homo sapiens); test: Binding affinity to recombinant His-tagged frataxin (unknown origin) at 1 uM at 37 degC by UF-LC/MS analysis relative to control; method in brief: as §5
[11] = tested on: Calu-6; test: Cytotoxicity against human Calu6 cells assessed as cell viability up to 100 uM; format: cell-based

SMILES: CC(C)C[C@@H](C=O)NC(=O)[C@H](CC(C)C)NC(=O)[C@H](CC(C)C)NC(=O)OCc1ccccc1 (Cbz-Leu-Leu-Leu-aldehyde)
- inhibition [1]: Active
- inhibition [2]: Active
- inhibition [3]: Active
- inhibition [4]: inactive
- inhibition [5]: Active

SMILES: COc1cccc(C(c2cc3c(cc2O)OCO3)N2CCOCC2)c1OC (single isomer, unassigned; (-))
- inhibition [6]: inactive

SMILES: COc1cc(OC)c(C(c2cc3c(cc2O)OCO3)N2CCOCC2)c(OC)c1 (stereo not drawn)
- inhibition [7]: Dose-dependent effect
- IC50 [8]: 53 µM

SMILES: Oc1cc2c(cc1C(c1ccc3c(c1)OCO3)N1CCOCC1)OCO2 (stereo not drawn)
- inhibition [7]: Dose-dependent effect
- IC50 [8]: 70 µM

SMILES: COc1ccc(C(c2cc3c(cc2O)OCO3)N2CCOCC2)cc1OC (stereo not drawn)
- inhibition [7]: Dose-dependent effect
- IC50 [8]: 20 µM

SMILES: Oc1ccccc1C(c1cc2c(cc1O)OCO2)N1CCOCC1 (stereo not drawn)
- inhibition [7]: Dose-dependent effect
- IC50 [8]: 80 µM

SMILES: COc1cccc(C(c2cc3c(cc2O)OCO3)N2CCOCC2)c1OC (racemic)
- inhibition [6]: Active

SMILES: COc1cccc(C(c2cc3c(cc2O)OCO3)N2CCOCC2)c1OC (single isomer, unassigned; (+)) [listing 1 of 2 here]
- inhibition [6]: Active
- fold change (FC) [9]: 3.7
- inhibition [7]: Dose-dependent effect
- fold change (FC) [10]: 3.32

SMILES: COc1cccc(C(c2cc3c(cc2O)OCO3)N2CCOCC2)c1O (stereo not drawn)
- inhibition [7]: Dose-dependent effect
- IC50 [8]: 29 µM

SMILES: COc1ccc(C(c2cc3c(cc2O)OCO3)N2CCOCC2)c(OC)c1 (stereo not drawn)
- inhibition [7]: Dose-dependent effect
- IC50 [8]: 44 µM

SMILES: Oc1cc2c(cc1C(c1ccc(Cl)cc1)N1CCOCC1)OCO2 (stereo not drawn)
- inhibition [7]: Dose-dependent effect
- IC50 [8]: 68 µM

SMILES: CC(C)C[C@H](NC(=O)[C@H](Cc1ccccc1)NC(=O)c1cnccn1)B(O)O
- inhibition [3]: Active

SMILES: CN(C)c1ccc(C(c2cc3c(cc2O)OCO3)N2CCOCC2)cc1 (stereo not drawn)
- inhibition [7]: Dose-dependent effect
- IC50 [8]: 81 µM

SMILES: COc1cccc(C(c2cc3c(cc2O)OCO3)N2CCOCC2)c1OC (single isomer, unassigned; (+)) [listing 2 of 2 here]
- Activity [11]: Non-toxic
- IC50 [8]: 45 µM

SMILES: Oc1cc2c(cc1C(c1ccc(F)cc1)N1CCOCC1)OCO2 (stereo not drawn)
- inhibition [7]: Dose-dependent effect
- IC50 [8]: 67 µM

SMILES: COc1ccc(C(c2cc3c(cc2O)OCO3)N2CCCCC2)cc1 (stereo not drawn)
- inhibition [7]: Dose-dependent effect
- IC50 [8]: 82 µM

SMILES: COc1ccc(C(c2cc3c(cc2O)OCO3)N2CCCC2)cc1 (stereo not drawn)
- inhibition [7]: Dose-dependent effect
- IC50 [8]: 97 µM

SMILES: COc1ccc(C(c2cc3c(cc2O)OCO3)N2CCOCC2)cc1 (stereo not drawn)
- inhibition [7]: Dose-dependent effect
- IC50 [8]: 65 µM
